Calls of active or inactive are those of the source. The rule behind the calls is not given here.

The subject of experiment [1] is Leishmania amazonensis. Kind of experiment: Induction of membrane potential depolarization in Leishmania amazonensis MHOM/BR/75/LTB0016 promastigotes assessed as reduction in mitochondrial membrane potential at 20 uM incubated for 24 hrs by JC1 dye based fluorescence assay. To be noted: MHOM/BR/75/LTB0016, 24 h, read-out: INH.
Experiment [2] concerns Leishmania amazonensis. Kind of experiment: Induction of ultrastructural alterations in Leishmania amazonensis MHOM/BR/75/LTB0016 promastigotes assessed as concentric membrane structures formation inside organelle at 12 to 96 uM incubated for 24 hrs by transmission electron microscopy. Type of experiment: functional, organism-based. The gist of the method:
(§1)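 Promastigotes (5 × 10^6 cells/mL) were treated for 24 h at 26 °C in Schneider medium with compound at 12, 24 or 96 μM. They were fixed in 2.5% glutaraldehyde in 0.1 M cacodylate (pH 7.2) for 40 min and postfixed in 1% OsO4, 0.8% potassium ferricyanide and 2.5 mM CaCl2 for 20 min. Cells were acetone-dehydrated and resin-embedded. Ultrathin sections were stained with uranyl acetate and lead citrate and examined by transmission electron microscopy.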

For experiment [3], the system named is Leishmania amazonensis. In words: Induction of intracellular ROS generation in Leishmania amazonensis MHOM/BR/75/LTB0016 promastigotes incubated for 24 hrs by H2DCFDA dye based assay. The format is functional, organism-based. The gist of the method: (§2)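 Promastigotes (5 × 10^6 cells/mL) were cultured 24 h at 26 °C with compound (3−96 μM) or vehicle, then resuspended in HBSS at 1 × 10^7 cells/mL. They were loaded with 20 μM H2DCFDA for 20 min at 26 °C and read by flow cytometry. Results are fold increase over control, mean ± SE of three experiments.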

The test system of experiment [4] is Leishmania amazonensis. In words: Induction of ultrastructural alterations in Leishmania amazonensis MHOM/BR/75/LTB0016 promastigotes assessed as inner mitochondrial membrane damage with washed-out matrix appearance and decreased matrix electron density at 12 to 96 uM incubated for 24 hrs by transmission electron microscopy. The format is functional, organism-based. The gist of the method: as §1

Experiment [5] deals with Leishmania amazonensis. In words: Induction of ultrastructural alterations in Leishmania amazonensis MHOM/BR/75/LTB0016 promastigotes assessed as rupture of trans-Golgi network at 24 uM incubated for 24 hrs by transmission electron microscopy.
Experiment [6] deals with Leishmania amazonensis. In words: Antiparasitic activity against Leishmania amazonensis MHOM/BR/75/LTB0016 promastigotes assessed as inhibition of cellular proliferation incubated for 24 hrs by CFSE staining based flow cytometry. Type of experiment: functional, organism-based. The gist of the method:
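Promastigotes (2.5 × 10^7 cells/mL) were washed in PBS and stained with 10 μM CFSE in PBS/0.1% albumin for 15 min at 26 °C. Staining was stopped with ice-cold medium. Cells were resuspended at 1.0 × 10^6 cells/mL with compound (3−96 μM) or 0.2% DMSO for 24 h at 26 °C. Fluorescence was read by flow cytometry. Histograms are representative of three experiments.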
Background: Flow cytometry measures light scatter and fluorescence of single cells or particles in a stream.

Experiment [7] deals with Leishmania amazonensis. In words: Induction of intracellular ROS generation in Leishmania amazonensis MHOM/BR/75/LTB0016 promastigotes at 96 uM incubated for 24 hrs in presence of GSSG by H2DCFDA dye based assay. Type of experiment: functional, organism-based. The procedure, abridged:
(§3)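 Cultures held GSH, GSSG or NAC (300 μM final, in PBS) together with 96 μM compound or 0.2% DMSO for 24 h at 26 °C in Schneider medium. Cells were then stained with H2DCFDA (20 μM, 20 min, 26 °C, in HBSS) and read by flow cytometry. Results are fold ROS increase versus control, mean ± SE of three experiments.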

Experiment [8] concerns Leishmania amazonensis. In words: Antiparasitic activity against Leishmania amazonensis MHOM/BR/75/LTB0016 promastigotes assessed as inhibition of cellular proliferation at 96 uM incubated for 24 hrs by Neubauer chamber based assay. To be noted: MHOM/BR/75/LTB0016, 24 h. Type of experiment: functional. The gist of the method: (§4)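 Strain MHOM/BR/75/LTB0016 promastigotes were grown at 26 °C in Schneider medium (pH 7.2) with 10% heat-inactivated FCS, penicillin and streptomycin. They were seeded at 1.0 × 10^6 cells/mL with compound (3−96 μM) or DMSO vehicle (0.2% final) for 24 h at 26 °C. Density was counted in a Neubauer chamber. IC50 came from logarithmic regression. Mean ± SE of three experiments.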

In experiment [9] the test system is Leishmania amazonensis. Kind of experiment: Induction of ultrastructural alterations in Leishmania amazonensis MHOM/BR/75/LTB0016 promastigotes assessed as extensive swelling of parasite mitochondria at 12 to 96 uM incubated for 24 hrs by transmission electron microscopy. Type of experiment: functional, organism-based. The gist of the method: as §1
Experiment [10] concerns Leishmania amazonensis. In words: Antiparasitic activity against Leishmania amazonensis MHOM/BR/75/LTB0016 promastigotes assessed as inhibition of cellular proliferation at 96 uM incubated for 24 hrs in presence of 300 uM GSH by Neubauer chamber based assay. Type of experiment: functional, organism-based. The procedure, abridged:
(§5)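 Promastigotes were preincubated with GSH, GSSG or NAC (300 μM final, in PBS) and then grown 24 h at 26 °C in Schneider medium with 96 μM compound (in DMSO) or vehicle (0.2% DMSO). Proliferation was counted in a Neubauer chamber. Mean ± SE of three experiments.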

For experiment [11], the system named is Leishmania amazonensis. Kind of experiment: Induction of intracellular ROS generation in Leishmania amazonensis MHOM/BR/75/LTB0016 promastigotes at 96 uM incubated for 24 hrs in presence of NAC by H2DCFDA dye based assay. Type of experiment: functional, organism-based. The procedure, abridged: as §3
Experiment [12] deals with Leishmania amazonensis. In words: Antiparasitic activity against Leishmania amazonensis MHOM/BR/75/LTB0016 promastigotes assessed as inhibition of cellular proliferation incubated for 48 hrs by CFSE staining based flow cytometry. Type of experiment: functional, organism-based. The following applies: MHOM/BR/75/LTB0016, 48 h.
Experiment [13] concerns Leishmania amazonensis. In words: Induction of ultrastructural alterations in Leishmania amazonensis MHOM/BR/75/LTB0016 promastigotes assessed as washed-out appearance of mitochondria matrix and loss of cristae at 96 uM incubated for 24 hrs by transmission electron microscopy. The format is functional, organism-based. The procedure, abridged: as §1
Experiment [14] concerns Leishmania amazonensis. In words: Induction of intracellular ROS generation in Leishmania amazonensis MHOM/BR/75/LTB0016 promastigotes at 96 uM incubated for 24 hrs by H2DCFDA dye based assay. Type of experiment: functional. The procedure, abridged: as §2
Experiment [15] concerns Leishmania amazonensis. In words: Induction of ultrastructural alterations in Leishmania amazonensis MHOM/BR/75/LTB0016 promastigotes assessed as appearance of endoplasmic profiles surrounding cellular structures and cytosolic vacuolization at 12 uM incubated for 24 hrs by transmission electron microscopy. The format is functional, organism-based. The procedure, abridged:
as §1

Experiment [16] relates to Leishmania amazonensis. Kind of experiment: Antiparasitic activity against Leishmania amazonensis MHOM/BR/75/LTB0016 promastigotes assessed as inhibition of cellular proliferation incubated for 24 hrs by Neubauer chamber based assay. Type of experiment: functional, organism-based. The gist of the method:
as §4

The subject of experiment [17] is Leishmania amazonensis. Kind of experiment: Antiparasitic activity against Leishmania amazonensis MHOM/BR/75/LTB0016 promastigotes assessed as inhibition of cellular proliferation at 96 uM incubated for 24 hrs in presence of 300 uM GSSG by Neubauer chamber based assay. Type of experiment: functional, organism-based. The procedure, abridged: as §5
For experiment [18], the system named is Leishmania amazonensis. In words: Induction of membrane potential depolarization in Leishmania amazonensis MHOM/BR/75/LTB0016 promastigotes assessed as reduction in mitochondrial membrane potential incubated for 24 hrs by JC1 dye based fluorescence assay. Type of experiment: functional, organism-based. The gist of the method: (§6)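 Promastigotes (5 × 10^6 cells/mL) were treated for 24 h with compound (3−96 μM) or 0.2% DMSO, then resuspended in HBSS at 1 × 10^7 cells/mL. They were stained with JC-1 (10 μg/mL, 10 min, 26 °C) and washed twice. Emission was read at 590 and 530 nm (excitation 480 nm), and the 590/530 ratio gives relative ΔΨm. FCCP 20 μM for 20 min served as positive control. Mean ± SE of three experiments.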

Experiment [19] concerns Leishmania amazonensis. In words: Induction of membrane potential depolarization in Leishmania amazonensis MHOM/BR/75/LTB0016 promastigotes assessed as reduction in mitochondrial membrane potential at 96 uM incubated for 24 hrs by JC1 dye based fluorescence assay. Type of experiment: functional. The following applies: MHOM/BR/75/LTB0016, 24 h. The procedure, abridged:
as §6

Experiment [20] deals with Leishmania amazonensis. Kind of experiment: Antiparasitic activity against Leishmania amazonensis MHOM/BR/75/LTB0016 promastigotes assessed as inhibition of cellular proliferation at 96 uM incubated for 24 hrs in presence of 300 uM NAC by Neubauer chamber based assay. Type of experiment: functional, organism-based. The gist of the method:
as §5

For experiment [21], the system named is Leishmania amazonensis. Kind of experiment: Induction of intracellular ROS generation in Leishmania amazonensis MHOM/BR/75/LTB0016 promastigotes at 96 uM incubated for 24 hrs in presence of GSH by H2DCFDA dye based assay. Type of experiment: functional, organism-based. The procedure, abridged:
as §3

Experiment [22] relates to Leishmania amazonensis. In words: Induction of ultrastructural alterations in Leishmania amazonensis MHOM/BR/75/LTB0016 promastigotes assessed as cytoplasmic vacuolization at 12 uM incubated for 24 hrs by transmission electron microscopy.
The next experiment relates to Leishmania braziliensis. Kind of experiment: Induction of intracellular ROS generation in Leishmania braziliensis promastigotes at 500 uM incubated for 72 hrs by H2DCFDA dye based assay.
Experiment [23] relates to Leishmania amazonensis. In words: Induction of intracellular ROS generation in Leishmania amazonensis MHOM/BR/75/LTB0016 promastigotes at 96 uM incubated for 48 hrs by H2DCFDA dye based assay. The format is functional.

As for `N#CC(C#N)=NNc1ccc(OC(F)(F)F)cc1`, in the experiment on Leishmania amazonensis [1], the inhibition at 20 µM turned out to be 79.8%.

As to `O=c1cc(-c2ccc(O)cc2)oc2cc(O)cc(O)c12` [APIGENIN], the outcome in the experiment on Leishmania amazonensis [2], in the experiment on Leishmania amazonensis [4], in the experiment with Leishmania amazonensis [5], in the experiment on Leishmania amazonensis [7], in the experiment with Leishmania amazonensis [9] and in the experiment on Leishmania amazonensis [13] was Active. Also, the outcome in the experiment with Leishmania amazonensis [15], in the experiment on Leishmania amazonensis [17] and in the experiment with Leishmania amazonensis [22] was Active. Moreover, the Activity result in the experiment on Leishmania amazonensis [3] and with Leishmania amazonensis [18] was “Dose-dependent effect” each time. In addition, the inhibition entry in the experiment with Leishmania amazonensis [6] and in the experiment on Leishmania amazonensis [16] was “Dose-dependent effect” throughout. Moreover, the inhibition at 96 µM with Leishmania amazonensis [8] stood at 75%; in the experiment on Leishmania amazonensis [19], 78.3%. The result in the experiment with Leishmania amazonensis [10], in the experiment with Leishmania amazonensis [11], in the experiment with Leishmania amazonensis [20] and in the experiment with Leishmania amazonensis [21] was inactive. Besides, the IC50 with Leishmania amazonensis [12] amounted to 31.4 µM; with Leishmania amazonensis [16] (MHOM/BR/75/LTB0016, 24 h), 23.7 µM. Further, in the experiment on Leishmania amazonensis [14], the “fold change (FC)” value is recorded as 2.9.

In the case of `O=C(O[C@@H]1Cc2c(O)cc(O)cc2O[C@@H]1c1cc(O)c(O)c(O)c1)c1cc(O)c(O)c(O)c1` [EPIGALOCATECHIN GALLATE], in the experiment on Leishmania braziliensis, the “fold change (FC)” value is listed as 2.9.

As to `O=c1c(O)c(-c2ccc(O)c(O)c2)oc2cc(O)cc(O)c12` [QUERCETIN], the “fold change (FC)” value with Leishmania amazonensis [23] worked out at 4.4.

For orientation: IC50 means the concentration at which inhibition is half-maximal.

(Values after ChEMBL document CHEMBL3580591, “Effect of Apigenin on Leishmania amazonensis Is Associated with Reactive Oxygen Species Production Followed by Mitochondrial Dysfunction” (J Nat Prod, 2015).)
